Measured values from different studies.
Protocols differ between the studies behind these lines.
Target: Dual specificity mitogen-activated protein kinase kinase 7 (MAP2K7, Homo sapiens, UniProt O14733)
One construct used (O14733 1-419): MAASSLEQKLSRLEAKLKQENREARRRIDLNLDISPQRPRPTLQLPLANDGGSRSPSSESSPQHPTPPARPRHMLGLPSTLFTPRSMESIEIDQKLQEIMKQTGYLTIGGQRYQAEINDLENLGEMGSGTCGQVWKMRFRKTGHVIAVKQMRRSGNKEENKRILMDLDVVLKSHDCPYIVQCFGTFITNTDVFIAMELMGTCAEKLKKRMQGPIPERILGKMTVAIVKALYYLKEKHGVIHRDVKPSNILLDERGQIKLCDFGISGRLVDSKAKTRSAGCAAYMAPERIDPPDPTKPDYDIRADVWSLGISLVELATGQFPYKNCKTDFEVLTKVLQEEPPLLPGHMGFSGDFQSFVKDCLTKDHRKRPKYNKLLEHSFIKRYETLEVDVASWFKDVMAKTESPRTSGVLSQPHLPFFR

| SMILES | read-out | method | concentration | remaining binding [%] |
| --- | --- | --- | --- | --- |
| c1cncc(-c2cccc(Nc3nccc(NC4CCCCC4)n3)c2)c1 | binding | competition with immobilised ligand | 10 µM | 100 |
| CN(C)c1ncc(F)c(-c2cnn3ncccc23)n1 | binding | – | 1 µM | 88 |
| CN(c1ccnc(CNc2nc(Nc3ccc4c(c3)CC(=O)N4)ncc2C(F)(F)F)n1)S(C)(=O)=O | cell-free assay | competition with immobilised ligand | 1 µM | 73 |
| N[C@H]1CCN(c2nccc(-c3cnn4ncccc34)n2)C1 | binding | – | 1 µM | 93 |
| Cc1cnc(Nc2ccc(C(=O)N3CCC(N4CCCC4)CC3)cc2)nc1-c1cc2ccccc2s1 | binding | competition with immobilised ligand | 1 µM | 81 |
| CN(C)CC#Cc1ccc(OCCCc2sc(N3CCc4cccc(C(=O)Nc5nc6ccccc6s5)c4C3)nc2C(=O)O)c(F)c1 | cell-free assay | competition with immobilised ligand | 1 µM | 69 |
| COc1ncc2cc3ccccc3nc2c1C#N | cell-free assay | competition with immobilised ligand | 5 µM | 95 |
| CS(=O)(=O)N1CCCC(NC(=O)[C@H](CCC2CCCCC2)NC(=O)c2ccc(CNc3ncnc4c3nnn4-c3ccccc3)cc2)C1 (some centres unmarked) | cell-free assay | competition with immobilised ligand | 0.1 µM | 100 |
| O=C(c1ccc(Nc2ncc(Cl)c(-c3cc4ccccc4s3)n2)cc1)N1CCC(N2CCCC2)CC1 | binding | competition with immobilised ligand | 1 µM | 96 |
| CCN1CCN(Cc2ccc(C(=O)Nc3ccc(C)c(Oc4ccc5c(c4)CC(=O)N5)c3)cc2C(F)(F)F)CC1 | binding | competition with immobilised ligand | 1 µM | 97 |
| CNC(=O)[C@@H]1CC[C@@H](n2c(-c3ccc4cnccc4c3)nc3ccc(C(=O)NCc4cccc(C(N)=O)c4)cc32)C1 | binding | competition with immobilised ligand | 1 µM | 100 |
| C[C@H]1CCN(c2nccc(-c3cnn4ncccc34)n2)C1 | binding | – | 1 µM | 83 |
| C[C@@H](c1cccc(C#N)c1)n1cc(Cl)cc(C(N)=O)c1=N | cell-free assay | competition with immobilised ligand | 1 µM | 99 |
| CN(C)c1nccc(-c2cnc3ncccn23)n1 | binding | – | 1 µM | 88 |
| CN(C)C(=O)Cn1cc(-c2nc([C@@](C)(c3ccc(-c4cnc(N)nc4)cc3)C3CC3)no2)cn1 | cell-free assay | competition with immobilised ligand | 1 µM | 94 |
| O=C(NCCCN1CCOCC1)c1ccc(Nc2nccc(-c3cc4ccccc4s3)n2)cc1 | binding | competition with immobilised ligand | 1 µM | 76 |
| c1cnn2ncc(-c3ccnc(N4CCC45COC5)n3)c2c1 | binding | – | 1 µM | 72 |
| O=C(NCC1CCOCC1)c1n[nH]cc1NC(=O)c1c(F)cccc1F | binding | competition with immobilised ligand | 1 µM | 84 |
| CN(C)c1ncnc(-c2ccc3nc(Nc4cc(CN5CCN(C(=O)CC(F)(F)F)CC5)ccn4)[nH]c3c2)c1Cl | cell-free assay | competition with immobilised ligand | 1 µM | 100 |
| CC1CCCN1c1nccc(-c2cnn3ncccc23)n1 (centres unmarked) | binding | – | 1 µM | 100 |
